The list is not random: actives were taken first. Their share in the collection is about 2.6%.
ABHD4 inh: ABHD4 inhibitors, primary screen, biochemical, fluorescence polarization, mouse | inhibition, % at 8.92 µM | (Lyso)-N-acylphosphatidylethanolamine lipase (Mus musculus), Q8VD66 | 370,000 compounds, 0.54% hits | AID 720543, 2013 | purified mABHD4, FP-Rh probe fluorescence polarization;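 active = inhibition exceeding the mean over every tested compound plus 3 SD, cut at about 30% in these data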;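 also: 0% = plate median of compound wells and 100% = S159A mutant with DMSO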
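System: mouse ABHD4 enzyme, wild type / Medium: HEPES pH 7.0, NaCl, Pluronic buffer / Reagent: FP-Rh activity-based fluorescent probe / Control set: S159A mutant high control, sample median low control / Detection: fluorescence polarization with parallel and perpendicular emission, 525/598 nm / Schedule: 45 min + 60 min at 25 °C / Compound dosing: 8.92 µM, single dose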
PRMT1 inh: PRMT1 methyltransferase inhibitors, primary screen, biochemical, fluorescence polarization. recombinant PRMT1, activity-based probe fluorescence polarization. inhibition, % at 2.79 µM. 370,000 compounds, 1.3% hits;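 active = inhibition above about 21% made by adding two undisclosed values, limit read from the data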
Target sequence (Q99873 whole entry, looked up): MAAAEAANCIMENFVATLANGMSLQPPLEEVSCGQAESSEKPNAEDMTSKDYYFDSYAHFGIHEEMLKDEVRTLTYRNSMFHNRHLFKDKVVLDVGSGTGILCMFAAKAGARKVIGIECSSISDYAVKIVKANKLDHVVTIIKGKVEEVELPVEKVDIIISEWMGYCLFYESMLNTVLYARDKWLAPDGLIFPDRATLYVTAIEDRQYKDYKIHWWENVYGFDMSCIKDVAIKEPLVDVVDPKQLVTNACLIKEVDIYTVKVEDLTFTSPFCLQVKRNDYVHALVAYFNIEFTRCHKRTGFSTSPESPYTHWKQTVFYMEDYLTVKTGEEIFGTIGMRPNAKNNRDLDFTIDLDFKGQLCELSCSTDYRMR
HTRA1 inh: HTRA1 serine protease inhibitors, primary screen, biochemical, fluorescence polarization, HTS. Q92743. recombinant HTRA1, FP-rhodamine activity-based probe. inhibition, % at 5.96 µM. 340,000 compounds, 0.5% hits. AID 504803, 2011; in the data active = inhibition above about 36%;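 also: 0% = enzyme with DMSO and 100% = wells lacking enzyme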
SIAE primary: human SIAE inhibitors, primary screen, biochemical, fluorescence polarization, FP-Rh probe, 1536-well HTS; 370,000 compounds, 0.69% hits; inhibition, % at 9.66 µM; SIAE FP-Rh probe binding; Sialate O-acetylesterase (Homo sapiens), Q9HAT2;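 active = inhibition above a cutoff: mean of compounds within the control limits plus 3 SD of those, cut at about 17% in these data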;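 also: 0% = plate median of compound wells and 100% = probe without SIAE protein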
TCR-CD3 inh: inhibitors of human TCR-CD3 interaction, primary screen, biochemical, fluorescence, TAMRA-labeled TCR probe | T-cell receptor (TCR) | inhibition, % at 9.4 µM | 360,000 compounds, 0.37% hits | AID 651800, 2012; in the data active = inhibition above about 19%;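 also: recombinant mutant TCR 2C K166C tagged with TAMRA read by polarization; 0% = receptor in buffer alone and 100% = receptor with positive control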
PRMT1 confirm: PRMT1 methyltransferase inhibitors, confirmation, biochemical, fluorescence polarization, triplicate. recombinant His-PRMT1, activity-based probe fluorescence polarization. shares compounds with PRMT1 inh. AID 687036, 2013. inhibition, % at 2.79 µM. 3,300 compounds, 42% hits;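 active = mean inhibition across replicates above the hit cutoff derived for the earlier primary screen, cut at about 22% in these data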
An asterisk follows results filed as active; . = no result given; ! = not active in a repeat.

SMILES	ABHD4 inh	PRMT1 inh	HTRA1 inh	SIAE primary	TCR-CD3 inh	PRMT1 confirm
COc1cc(OC)c(C2CC(=O)N3CN(c4ccc(C)cc4)CSC3=C2C#N)cc1OC (stereo unspecified)	17	62*	-3	-4	-4	93*
COc1cccc(C(=O)NCC(=O)N/N=C/c2c(C)[nH]c3ccccc23)c1	2	2	0	2	-2	.
COC(=O)[C@H](CC1(c2cn(S(=O)(=O)CC[Si](C)(C)C)c3ccccc23)C(=O)Nc2ccccc21)NC(=O)OC(C)(C)C (stereo partly specified)	-21	3	.	-13	.	.
CC(c1cc(F)ccc1O)c1c[nH]c2ccccc12 (stereo unspecified)	-21	1	.	2	.	.
COc1ccc(NS(=O)(=O)c2ccc(N3CCCC3)c(NC(=S)Nc3ccc(SC(F)F)cc3)c2)cc1	1	29*	-8	-7	-4	3
COc1cc(Cl)c(C)cc1NC(=O)CSCC#N	1	0	6	0	0	.
Cc1ccc(-c2nn(-c3ccccc3)cc2CN(Cc2ccccc2)C(=O)c2ccco2)o1	-9	39*	-54	-15	5	19
CCOC(=O)C1CCN(C2CC(=O)N(c3ccc(OCC)cc3)C2=O)CC1 (stereo unspecified)	4	45*	2	-2	-2	-6
O=C(CSc1nc2c(c(C(F)(F)F)n1)CCc1ccccc1-2)NCc1ccco1	-11	26*	-11	-10	-9	3
Cc1cc(O)cc2c1C(=O)/C(=C/c1ccco1)O2	9	28*	1	-9	-1	19
CCOc1ccc(/C=N/NC(=S)NC2CC3C=CC2C3)cc1 (stereo unspecified)	-5	2	.	3	1	.
O=C(CSc1nc2nc(-c3cccs3)cc(C(F)(F)F)c2c(=O)[nH]1)NCc1ccco1	-6	30*	-10	-12	2	13
S=C1NC2=C(CCCC2=C2SCCCS2)C(c2ccccc2)N1 (stereo unspecified)	-15	35*	-45	-23	-6	4
COc1ccc(CN=Cc2c(C(=O)O)[nH]c3ccccc23)cc1	2	3	7	-5	-6	.
Cc1ccsc1/C=C1\Oc2cc(O)ccc2C1=O	-15	40*	3	0	-6	30*
Cn1cccc1C(=O)N1CCN(S(=O)(=O)c2ccc(F)cc2)CC1	-1	-2	.	-2	.	.
O=C(C1CCN(C2CC(=O)N(c3ccc(F)cc3)C2=O)CC1)N1CCOCC1 (stereo unspecified)	0	46*	4	-9	1	3
Cc1ccc(NN2C(=O)C=C(c3ccccc3)C2=O)cc1	21	35*	.	2	3	15
Nc1nnc(SC2CC(=O)N(c3ccccc3)C2=O)s1 (stereo unspecified)	5	75*	-1	2	-6	73*
Cc1ccc2nc(N3C(=O)C(O)=C(C(=O)c4ccco4)C3c3cccs3)sc2c1 (stereo unspecified)	11	35*	-32	0	2	12
O=C1c2cccc3cccc(c23)C(=O)N1/N=C/c1ccc(O)cc1O	1	-1	1	7	4	.
N#Cc1c(-c2cccnc2)c2c([nH]c1=S)CCCC2	4	45*	-2	-4	3	32*
Cc1ccc(N2C(=O)C3C4C=CC(CNC(=S)Nc5cccc(Cl)c5)(O4)C3C2=O)cc1 (stereo unspecified)	-9	90*	-38	2	-2	53*
CC(=O)Nc1cc2c(cc1[N+](=O)[O-])-c1ccccc1C2=NO	2	-2	-6	-11	1	.
Cc1cc(=O)oc2cc(OCC(=O)OCC(=O)NCCc3ccccc3)ccc12	-4	27*!	3	-3	6	-2
SMILES	ABHD4 inh	PRMT1 inh	HTRA1 inh	SIAE primary	TCR-CD3 inh	PRMT1 confirm
CCCc1nnc(SCC(=O)Nc2ccc(OCC)cc2)n1N	-1	0	-3	6	-6	.
COC(=O)C1=C(C)N(Cc2cccc(C(F)(F)F)c2)C(=NCc2cc(OC)c(OC)c(OC)c2)NC1c1ccc(F)cc1 (stereo unspecified)	8	-2	.	-1	6	.
Cc1cccc(N2CCN(C(=O)c3cc(S(=O)(=O)N(C)C)ccc3Cl)CC2)c1C	11	3	.	3	.	.
O=C(NCCSc1ccccn1)c1ccc(Cl)cc1	0	4	0	-1	0	.
O=C(Nc1cccc(S(=O)(=O)Nc2ccccc2F)c1)c1ccc2ccccc2n1	-17	43*	-49	-12	-1	12
CC(C)CN1C(=O)C[C@]2(C(=O)N(C)c3ccc(NC(=O)C(C)(C)C)cc32)C1c1ccccc1 (stereo partly specified)	3	0	.	4	.	.

Bioassay records from PubChem.
